GASC-1 inh: inhibitors of human GASC-1 (JMJD2C) demethylase; AID 2099; actives 0.069% (n = 330,000); inhibition, % at 2.35 µM; GST-JMJD2C(1-420) H3K9me3 demethylation, DELFIA europium;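 active means more than half of a compound's replicate wells show inhibition beyond 50%, single wells judged on their own value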;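 further: signal counts dimethyl H3K9 product captured on neutravidin plate; 0% = median of DMSO wells and 100% = 0.3 times that DMSO median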
Target sequence (Q9H3R0 1-420 limits assumed): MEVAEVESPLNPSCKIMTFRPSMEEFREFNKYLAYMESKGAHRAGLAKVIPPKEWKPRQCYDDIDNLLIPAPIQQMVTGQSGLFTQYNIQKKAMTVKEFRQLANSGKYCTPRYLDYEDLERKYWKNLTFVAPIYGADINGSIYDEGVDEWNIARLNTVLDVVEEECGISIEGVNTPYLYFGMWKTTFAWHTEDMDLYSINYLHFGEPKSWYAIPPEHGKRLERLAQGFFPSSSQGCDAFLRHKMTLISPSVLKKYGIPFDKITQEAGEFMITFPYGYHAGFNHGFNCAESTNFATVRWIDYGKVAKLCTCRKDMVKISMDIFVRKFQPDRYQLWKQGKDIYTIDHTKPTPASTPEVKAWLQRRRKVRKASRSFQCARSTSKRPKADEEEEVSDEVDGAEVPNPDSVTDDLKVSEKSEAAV
DAX1 inh-1: blocks DAX1 repression of SF-1 activated StAR promoter; inhibition, % at 6.8 µM; HEK293T StAR-luciferase reporter, SF-1/DAX-1 repression relief; actives 1.1% (n = 370,000); AID 652010;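 active means inhibition above the mean over all tested compounds plus 3 SD, cut at about 3.6% in these data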;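 further: 0% = DAX-1 cells with DMSO and 100% = cells lacking DAX-1 with DMSO; higher inhibition means more luminescence from relief of DAX-1 repression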
NR2E3 ag-1: NR2E3 (human) agonism; GST-NR2E3/biotin-RetCOR TR-FRET, 1536-well; actives 0.12% (n = 320,000); Q9Y5X4; inhibition of corepressor binding, % at 4.78 µM;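 active means percent inhibition above the cutoff of mean plus 3 SD of all tested compounds, set per screening campaign, cut at about 20% in these data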;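 further: 0% = DMSO wells and 100% = biotin wells as full block of FRET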
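Material: NR2E3–RetCOR corepressor complex / Amount: 1.35 nM GST-NR2E3 / Medium: Tris pH 7.5 / Compound: single nominal compound dose of 4.8 µM / Incubation: 5 h at 4 °C / Technique: TR-FRET, Eu(K)-anti-GST donor, streptavidin-D2 acceptor, ex 340, em 617/671 nm / Read-out basis: percent loss of FRET ratio relative to control wells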
NR2E3 ag-2: agonists of human NR2E3 nuclear receptor. Q9Y5X4. CHO-S Gal4-NCOR/VP16-NR2E3 two-hybrid, luciferase. inhibition of corepressor binding, % at 3.98 µM. actives 0.35% (n = 360,000). AID 602229;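 active means inhibition above the mean of all tested compounds plus 3 SD, cut at about 70% in these data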;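 further: 0% = DMSO with NR2E3 transfected cells and 100% = cells lacking NR2E3 construct; higher means lower luciferase signal from less NR2E3 corepressor binding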
SMARCA2 act: activators of SMARCA2 function | activation, % at 9.1 µM | actives 1% (n = 370,000) | MG213 cells, MMTV-luciferase reporter, dexamethasone, overnight; in the data active means activation above about 7.8%;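 further: 0% = vehicle wells and 100% = reference activator wells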
DAX1 inh-2: inhibits human nuclear receptor DAX1; HEK293 Gal4-DAX1 luciferase reporter, luminescence; inhibition, % at 6.75 µM; actives 0.99% (n = 340,000); AID 504766;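 active means inhibition above the mean over all tested compounds plus 3 SD, cut at about 4.2% in these data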;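 further: 0% = DAX1-transfected cells with DMSO and 100% = empty-vector control cells with DMSO; inhibition shows as a rise in luminescence from relieved DAX1 repression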
Target sequence (P51843 207-470 limits assumed): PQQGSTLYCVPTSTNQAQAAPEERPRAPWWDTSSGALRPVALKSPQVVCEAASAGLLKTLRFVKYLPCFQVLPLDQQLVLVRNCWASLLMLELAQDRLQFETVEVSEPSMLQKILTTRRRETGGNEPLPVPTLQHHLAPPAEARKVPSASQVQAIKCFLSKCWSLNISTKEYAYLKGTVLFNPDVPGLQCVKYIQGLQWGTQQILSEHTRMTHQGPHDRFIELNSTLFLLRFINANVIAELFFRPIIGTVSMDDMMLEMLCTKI
NR2E3 ag confirm: NR2E3 agonism confirmed in two-hybrid assay. shares compounds with NR2E3 ag-2. CHO-S mammalian two-hybrid NR2E3-NCOR, luciferase luminescence. inhibition, % at 3.98 µM. actives 51% (n = 2,300). AID 624378;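 active means average inhibition above a cutoff equal to the mean inhibition of all tested compounds plus one SD, cut at about 70% in these data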;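 further: 0% = DMSO in NR2E3 cells and 100% = DMSO in cells lacking NR2E3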
GAL4-VP16 luc: reduces GAL4-VP16 reporter signal in NR2E3 counterscreen | inhibition, % at 3.98 µM | actives 29% (n = 2,300) | shares compounds with NR2E3 ag-2 | CHO-S GAL4-VP16 luciferase reporter, luminescence;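 active means mean inhibition above a cutoff equal to the average over all tested compounds plus one standard deviation, cut at about 70% in these data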;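 further: luciferase from a UAS reporter driven by GAL4-VP16 transactivation; 0% = DMSO with VP16-transfected cells and 100% = DMSO with cells lacking VP16; higher means less reporter light so more repression of VP16 activity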
Active calls of the source: *; . = no result given. The list is not random: actives were taken first. Their share in the collection is about 3.2%.

SMILES	GASC-1 inh	DAX1 inh-1	NR2E3 ag-1	NR2E3 ag-2	SMARCA2 act	DAX1 inh-2	NR2E3 ag confirm	GAL4-VP16 luc
CN1OC[C@@H]2CN[C@H](c3ccc(-c4cc5ccccc5o4)cc3)C[C@@H]21	.	.	.	92*	.	-5	79*	68
C=CCn1c(SCC(=O)Nc2sccc2C(N)=O)nc2ccccc2c1=O	6	-1	-3	6	1	-2	.	.
OC[C@@H]1CN(Cc2cccc3ccccc23)C[C@H](n2cnc3c(NCc4ccco4)ncnc32)O1	.	-4	.	53	2	.	6	8
CCN(CC)C(=O)[C@H]1C[C@H](CC(=O)NCCN2CCOCC2)C(=O)N2CCc3c([nH]c4ccc(Cl)cc34)[C@]12C	.	1	.	5	0	-1	.	.
Cc1ccc(-c2nnc(-c3ccccc3Br)o2)cc1	1	3	3	-150	4	4	.	.
C=C1C(=O)C=C[C@]2(C)C[C@@H]3OC(=O)[C@](C)(O)[C@H]3C[C@@H]12	7	-3	3	63	2	-5	36	6
CN1C(=O)c2cc(NC(=O)Nc3ccccc3)ccc2OC[C@H]2O[C@@H](CC(=O)NCC(F)(F)F)CC[C@@H]21	.	1	.	.	-5	.	.	.
O=C(O)c1ccc(NC2=C/C(=N/S(=O)(=O)c3ccccc3)c3ccccc3C2=O)cc1	.	-3	.	-8	-10	-3	.	.
CC1OC(CC(=O)O)CC2=C1C(=O)c1c(O)cccc1C2=O (stereo not given)	.	-6	.	101*	-13	-7	101*	99*
COc1ccc(-c2cc3c(=O)n(CC(=O)NCCCN4CCC(Cc5ccccc5)CC4)ncn3n2)cc1	-10	0	3	0	2	-1	.	.
CC(=O)Nc1cccc(NC(=S)Nc2cccc(Cl)c2Cl)c1	-2	0	-1	-23	-1	1	.	.
CC(C)Cc1ccc(C(C)C(=O)Nc2cccnc2)cc1 (stereo not given)	2	-1	0	50	-5	-3	89*	76*
Cc1cc(NC(=O)c2ccccc2Cl)no1	0	1	4	-72	3	3	.	.
CC(=O)Nc1ccc(C(=O)OCCCOC(=O)c2ccc(NC(C)=O)cc2)cc1	5	0	0	-7	-2	1	.	.
CCOC(=O)/C(=C/c1ccc(N2CCC(c3ccccc3)=N2)cc1)C(C)=O	-15	.	.	-49	.	-1	.	.
NS(=O)(=O)c1ccc(CCNc2nn3c(-c4cccc(OC(F)(F)F)c4)cnc3s2)cc1	.	-4	.	94*	-8	.	90*	53
Cc1ccc(NC(=O)NC2CC(=O)N(c3ccc4c(c3)OCCO4)C2)cc1C (stereo not given)	-10	-1	-3	54	1	0	32	6
O=C(NCc1ccc(C(=O)N2CCCN(Cc3ccccc3)CC2)cc1)c1cccc(Br)c1	.	-2	.	.	-6	.	.	.
COc1ccc(S(=O)(=O)N2CCN(C(=O)c3cccnc3)CC2)cc1OC	6	0	-5	-10	-2	-1	.	.
CC(C)(C)c1ccc(-c2noc(CCC(=O)NCC3CCCO3)n2)cc1 (stereo not given)	14	-2	3	83*	-8	-3	73*	69
Cc1cc(C)cc(NC(=O)C2(C(=O)C3CC3)CC(c3ccccc3C(F)(F)F)=NO2)c1 (stereo not given)	.	-1	.	.	-1	.	.	.
CCOC(=O)N1CCN(C(=O)C[C@H]2C[C@@]3(C(=O)OC)C(=C[C@H](C(C)C)O[C@@H]3C3CC3)N(Cc3ccc4c(c3)OCO4)C2=O)CC1	.	-1	.	.	-3	.	.	.
Cc1cc2sc3ccc(C#CC4(O)CCCCC4)cc3c(=O)c2cc1C	-1	-2	5	60	-8	-5	86*	36
CC(O)(c1ccc(F)c(F)c1)c1nc(-c2cc3ccccc3o2)cs1 (stereo not given)	.	-1	.	58	-5	.	61	48
COC(=O)c1c(C)oc2ccc(N(C(=O)Oc3ccccc3)S(=O)(=O)c3ccc(Cl)c([N+](=O)[O-])c3)cc12	18	.	-3	5	.	2	.	.
SMILES	GASC-1 inh	DAX1 inh-1	NR2E3 ag-1	NR2E3 ag-2	SMARCA2 act	DAX1 inh-2	NR2E3 ag confirm	GAL4-VP16 luc
O=C(NCCCSc1ccccc1)c1cc(Cl)ccc1O	13	0	.	78*	-3	1	99*	87*
N/C(=N\C(=O)OCc1ccccc1)N(CC#CC1=CCCCC1)CC1CC1	.	0	.	.	-3	.	.	.
CC1=NC(=O)C(N=Nc2cccc(C(=O)O)c2)N1c1ccccc1 (stereo not given)	8	3	-3	-161	-2	-4	.	.
C=C1C(=O)C23C(O)C1CCC2C12CCCC(C)(COC(C)=O)C1C(O)C3(O)OC2 (stereo not given)	.	-5	.	91*	-12	-6	-6	-34
CCOC(=O)[C@]12CCCC3=C1N(CCC3)C(=O)[C@@H](CC(=O)NCCCN1CCCC1=O)C2	.	0	.	.	-3	.	.	.
CCN(CC)CCNc1ccc(CO)c2sc3ccccc3c(=O)c12	-25	-3	4	-10	5	0	.	.
COc1ccc(C(=O)OCCCN(C)C2CN(Cc3cn(Cc4ccccc4F)nn3)S(=O)(=O)C2)cc1OC (stereo not given)	.	-1	.	.	2	.	.	.
CCC(=O)N[C@H]1C[C@@H]2O[C@@H](CO)CC[C@@H]2O[C@@H]1CCc1ccc(-c2cccc(OC)c2)cc1	.	-1	.	.	-1	.	.	.
C=CS(=O)(=O)c1ccc(Oc2ccc(S(=O)(=O)C=C)cc2)cc1	-12	-3	1	91*	-12	-4	69	26
CCCC[C@H]1C2CC(OC(=O)Nc3cccc(C(F)(F)F)c3)C(C2)[C@H]2CCCCN21 (stereo not given in full)	.	0	.	.	-4	.	.	.
CC(=O)c1cccc(NC(=O)/C(=C/c2ccncc2)NC(=O)c2ccccc2)c1	1	0	-1	-36	0	0	.	.
COC(=O)c1ccc(Cn2ccc3ccc(-c4ccc5ccn(Cc6ccccc6)c5c4)cc32)cc1	.	-1	.	.	-2	.	.	.
O=NN(CCc1ccncc1)c1ccc(OCc2ccccc2)cc1	-1	-6	0	86*	-5	-3	95*	85*
Cc1ccc(S(=O)(=O)CC2CSc3nc4ccccc4n32)cc1 (stereo not given)	0	-3	-1	74*	-5	-4	93*	70
Cc1noc(C)c1S(=O)(=O)Nc1ccc(C(=O)N2CCN(c3ccc(Cl)cc3)CC2)cc1	-35	-1	-1	65	-3	-1	86*	53
Cc1cc(-n2c(C)cc(C(=O)CSc3[nH]c(=O)cc(C(F)(F)F)c3C#N)c2C)no1	-12	0	4	98*	-4	1	99*	89*
CCOc1cc(CCNC(=O)c2cc(-c3ccccc3)c(N3CCOCC3)s2)ccc1OC	.	-3	.	.	-3	.	.	.
Cc1cc(-c2ccc(C)c(S(=O)(=O)NCCCN3CCN(c4ccccc4F)CC3)c2)on1	0	-1	4	62	-4	-4	76*	68
CC1CCC2C(=O)N(c3ccc(Cc4ccncc4)cc3)C(=O)C2C1 (stereo not given)	-14	-2	-2	49	-4	-2	77*	64
O=C1c2ccccc2NC(c2ccco2)N1/N=C/c1ccco1 (stereo not given)	-32	1	1	-39	5	1	.	.
CC(C)Cn1c(SC(C)C(=O)NC2CC2)nnc1-c1ccccc1F (stereo not given)	-6	-1	1	4	-1	1	.	.

High-throughput results: PubChem BioAssay, several laboratories
